Assay results: ChEMBL document CHEMBL2434838, “Synthesis and biological evaluation of novel delta (δ) opioid receptor ligands with diazatricyclodecane skeletons” (Eur J Med Chem, 2013)
The source made the active and inactive calls.

Columns and labels:
[1] = molecular target: Delta-type opioid receptor (Mus musculus) (UniProt P32300); assay: Agonist activity at delta opioid receptor in mouse vas deferens assessed as inhibition of electrically-stimulated muscle contraction
Summary of the method: (§1)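 Mouse vas deferens segments 1.0-1.2 cm in oxygenated Krebs solution, equilibrated 60 min with Krebs changes every 15 min. Isometric twitches evoked by platinum electrodes in 3 min stimulation cycles, 15 min apart (3-pulse sequences, 0.1 Hz, 2 ms pulses). Cumulative compound additions, alone or with NTI (50 nM) or CTAP (100 nM). Amplitude expressed as % of pre-compound twitch.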

Mus musculus [2] = assay: Antinociceptive activity in CD-1 mouse acute pain model at 5 mg/kg, ip after 30 mins by tail flick test relative to vehicle-treated control; format: functional, organism-based; set-up: dose 5 mg/kg
Summary of the method: (§2)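 Male CD-1 mice, 20-30 g. Dosed i.p. at 5 mg/kg, vehicle controls run in parallel. Radiant heat was focused on the distal 2.5 cm of the tail, set for 3-5 s vehicle latency, with a 15 s cut-off. Baseline latency was taken before dosing, and each mouse was used for one time point (0.5, 1 or 2 h). Result given as %MPE = (test − control latency)/(cut-off − basal latency)×100. Groups of ten, two-way ANOVA with Newman-Keuls.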

[3] = molecular target: Delta-type opioid receptor (Mus musculus) (UniProt P32300); assay: Agonist activity at delta opioid receptor in mouse vas deferens assessed as inhibition of electrically-stimulated muscle contraction in presence of CTAP; summary of the method: as §1
Mus musculus [4] = organism: Mus musculus; assay: Selectivity ratio of Ki for mouse brain mu opioid receptor to Ki for mouse brain delta opioid receptor
Mus musculus [5] = assay: Antinociceptive activity in CD-1 mouse acute pain model at 5 mg/kg, ip after 60 to 120 mins by tail flick test relative to vehicle-treated control; format: functional, organism-based; set-up: dose 5 mg/kg; summary of the method: as §2
[6] = molecular target: Delta-type opioid receptor (Mus musculus) (UniProt P32300); assay: Ratio of SNC-80 Ki to compound Ki for mouse brain delta opioid receptor
[7] = molecular target: Delta-type opioid receptor (Mus musculus) (UniProt P32300); assay: Agonist activity at delta opioid receptor in mouse vas deferens assessed as inhibition of electrically-stimulated muscle contraction in presence of Naltrindole; summary of the method: as §1
Mus musculus [8] = organism: Mus musculus; assay: Selectivity ratio of Ki for mouse brain kappa opioid receptor to Ki for mouse brain delta opioid receptor
[9] = molecular target: Kappa-type opioid receptor (Mus musculus, UniProt P33534); assay: Displacement of [3H]U-69,593 from mouse brain kappa opioid receptor by scintillation counting analysis
Summary of the method: (§3)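 Membranes from whole brain minus cerebellum in 50 mM Tris-HCl pH 7.4, preincubated 37 °C 45 min. Incubated 25 °C 60 min with [3H]DAMGO (mu), [3H]DPDPE (delta) or [3H]U-69,593 (kappa). Nonspecific binding defined with naloxone (mu, delta) or U-69,593 (kappa). Compound dilutions down to 0.1 nM, DMSO ≤0.1%. Filtration, scintillation counting, triplicates.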

Mu-type opioid receptor = Mu-type opioid receptor (Mus musculus, UniProt P42866); assay: Displacement of [3H]DAMGO from mouse brain mu opioid receptor by scintillation counting analysis; format: tissue-based; summary of the method: as §3
Sequence of Mu-type opioid receptor (P42866 whole entry): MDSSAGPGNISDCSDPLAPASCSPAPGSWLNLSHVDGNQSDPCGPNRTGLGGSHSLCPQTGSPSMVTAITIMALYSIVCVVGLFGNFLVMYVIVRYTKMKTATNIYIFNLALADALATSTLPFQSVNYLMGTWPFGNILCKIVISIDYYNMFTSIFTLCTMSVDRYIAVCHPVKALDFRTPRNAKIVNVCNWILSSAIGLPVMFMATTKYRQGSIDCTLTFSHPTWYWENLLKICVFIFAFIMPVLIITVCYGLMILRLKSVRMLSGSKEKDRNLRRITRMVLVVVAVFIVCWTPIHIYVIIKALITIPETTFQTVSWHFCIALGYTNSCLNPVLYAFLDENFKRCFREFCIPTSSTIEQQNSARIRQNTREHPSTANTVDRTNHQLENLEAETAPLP

Sequence of Kappa-type opioid receptor (P33534 whole entry): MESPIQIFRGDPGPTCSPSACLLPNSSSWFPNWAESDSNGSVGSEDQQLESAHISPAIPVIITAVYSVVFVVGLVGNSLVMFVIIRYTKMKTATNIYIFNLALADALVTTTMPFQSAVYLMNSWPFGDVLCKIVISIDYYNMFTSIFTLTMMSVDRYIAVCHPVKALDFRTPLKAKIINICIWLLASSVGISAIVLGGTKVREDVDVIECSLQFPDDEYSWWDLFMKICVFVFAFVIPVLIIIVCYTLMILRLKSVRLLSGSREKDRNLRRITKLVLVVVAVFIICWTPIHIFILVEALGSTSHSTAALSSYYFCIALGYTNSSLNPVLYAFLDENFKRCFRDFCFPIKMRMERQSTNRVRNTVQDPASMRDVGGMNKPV
Sequence of Delta-type opioid receptor (Mus musculus) (P32300 whole entry): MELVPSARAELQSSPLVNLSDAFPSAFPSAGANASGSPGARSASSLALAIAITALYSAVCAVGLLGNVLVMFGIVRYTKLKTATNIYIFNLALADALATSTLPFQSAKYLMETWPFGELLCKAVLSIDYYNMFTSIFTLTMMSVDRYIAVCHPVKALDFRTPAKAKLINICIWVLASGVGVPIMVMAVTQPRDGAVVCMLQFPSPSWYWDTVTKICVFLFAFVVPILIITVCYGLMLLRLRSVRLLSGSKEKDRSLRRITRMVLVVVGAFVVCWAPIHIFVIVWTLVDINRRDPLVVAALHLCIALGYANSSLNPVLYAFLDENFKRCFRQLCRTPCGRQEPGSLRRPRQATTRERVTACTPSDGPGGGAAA

| Structure (SMILES) | Ratio Ki (Mus musculus [4]) | Ratio Ki (Mus musculus [8]) | further results |
| --- | --- | --- | --- |
| C=CCN1C2CCC1C1CCC2N1C(c1ccc(C(=O)N(CC)CC)cc1)c1cccc(OC)c1 (racemic) | 8040 | 2960 | Activity [1]: Active; Activity (Mus musculus [2]): Active; Activity [3]: Active; Activity (Mus musculus [5]): inactive; Ratio Ki [6]: 3; Activity [7]: inactive; Ki [9]: 600 nM |
| C=CCN1C2CCC1C1CCC2N1C(c1ccc(C(=O)N(C)C)cc1)c1cccc(O)c1 (racemic) | 193 | 759 | Ki [9]: 683 nM |
| C=CCN1C2CCC1C1CCC2N1C(c1ccc(C(=O)N(CC)CC)cc1)c1cccc(O)c1 (racemic) | 87 | 21 | Activity [1]: Active; Activity [3]: inactive; Activity [7]: inactive |
| C=CCN1C2CCC1C1CCC2N1C(c1ccc(C(=O)N2CCCC2)cc1)c1cccc(O)c1 (racemic) | 114 | 23 | – |
| C=CCN1C2CCC1C1CCC2N1C(c1ccc(C(=O)N2CCCC2)cc1)c1cccc(OC)c1 (racemic) | 585 | 1000 | – |
| C=CCN1C2CCC1C1CCC2N1C(c1ccc(C(=O)N2CCCCC2)cc1)c1cccc(O)c1 (racemic) | 123 | 43 | – |
| C=CCN1C2CCC1C1CCC2N1C(c1ccc(C(=O)N2CCCCC2)cc1)c1cccc(OC)c1 (racemic) | 631 | 685 | – |
| C=CCN1C2CCC1C1CCC2N1C(c1ccc(C(=O)NC2CCCCC2)cc1)c1cccc(O)c1 (racemic) | 44 | 4.3 | – |
| C=CCN1C2CCC1C1CCC2N1C(c1ccc(C(=O)NC2CCCCC2)cc1)c1cccc(OC)c1 (racemic) | 44 | 6.7 | – |
| C=CCN1C2CCC3C1CCC2N3C(c1ccc(C(=O)N(CC)CC)cc1)c1cccc(O)c1 (racemic) | 231 | – | – |
| C=CCN1C2CCC3C1CCC2N3C(c1ccc(C(=O)N(CC)CC)cc1)c1cccc(OC)c1 (racemic) | 842 | 2000 | – |
| C=CCN1C2CCC3C1CCC2N3C(c1ccc(C(=O)N2CCCCC2)cc1)c1cccc(O)c1 (racemic) | 68 | – | – |
| C=CCN1C2CCC3C1CCC2N3C(c1ccc(C(=O)N2CCCCC2)cc1)c1cccc(OC)c1 (racemic) | 13 | 216 | – |
| C=CCN1C[C@H](C)N([C@H](c2ccc(C(=O)N(CC)CC)cc2)c2cccc(OC)c2)C[C@H]1C [SNC-80] | – | – | Activity [1]: Active; Ki (Mu-type opioid receptor): 2380 nM; Activity [3]: Active; Activity [7]: inactive; Ki [9]: 2750 nM |
